Measurements pooled from the literature.
Each line is one published result; the experiments were not run side by side.
MET: Hepatocyte growth factor receptor (MET, Homo sapiens, UniProt P08581)
MET M1250T: Hepatocyte growth factor receptor (MET, Homo sapiens, UniProt P08581, M1250T)
MET Y1235D: Hepatocyte growth factor receptor (MET, Homo sapiens, UniProt P08581, Y1235D)

Compound	target	assay	conditions	quantity	result
Cc1ccc(NC(=O)c2ccc(C)c(C(F)(F)F)c2)cc1C#Cc1nn(C2CCC(O)CC2)c2ncnc(N)c12 (centres unmarked)	Hepatocyte growth factor receptor (MET, Homo sapiens, UniProt P08581, Y1230C)	cell-free assay	10 µM	remaining signal	139%
Cc1sc(C(=O)NC2COC2)cc1-n1cc(NC(=O)Nc2c(F)cccc2Cl)cn1	MET	enzyme activity, inhibitor	10 µM	remaining activity	77%
CN(C)C(=O)Cn1cc(-c2nc(C3(c4ccc(-c5cnc(N)nc5)cc4)CC3)no2)cn1	MET	cell-free assay, competition with immobilised ligand	1 µM	remaining binding	73%
C[C@H]1CCN(c2nccc(-c3cnn4ncccc34)n2)C1	MET	binding	1 µM	remaining binding	94%
Cc1c[nH]c2nccc(Oc3c(F)cc(Nc4cc(Cl)nc(N)n4)cc3F)c12	MET	cell-free assay, competition with immobilised ligand	0.1 µM	remaining binding	83%
CC1CCCN1c1nccc(-c2cnn3ncccc23)n1 (centres unmarked)	MET M1250T	binding	1 µM	remaining binding	100%
CCN(CC)CCNC(=O)c1c(C)[nH]c(/C=C2\C(=O)Nc3ccc(F)cc32)c1C	MET	cell-free assay	0.5 µM	remaining signal	91%
NS(=O)(=O)c1cc(NC(=O)Cc2ccccc2)ccc1Oc1cccc(Cl)c1	MET	cell-free assay, competition with immobilised ligand	1 µM	remaining binding	91%
Cc1ccc(C(=O)Nc2ccc(CN3CCN(C)CC3)c(C(F)(F)F)c2)cc1C#Cc1cnc2cccnn12	MET M1250T	cell-free assay	23.5 nM	remaining signal	86%
Nc1ncnc2occ(-c3ccc(NC(=O)Nc4cc(C(F)(F)F)ccc4F)cc3)c12	MET M1250T	cell-free assay	20 µM	remaining signal	4.1%
CC(C)(C)c1nc2c(s1)c1nc(N)ncc1c1ccc(NS(=O)(=O)c3c(F)cccc3F)c(F)c12	MET	enzyme activity, inhibitor, radiometric	1 µM	remaining activity	90%
F[C@@H]1CCN(c2nccc(-c3cnn4ncccc34)n2)C1	MET	binding	1 µM	remaining binding	90%
CC(C)CC(=O)N1CCc2nc(-c3ccc(Br)cc3)nc(N(C)Cc3ccccc3)c2C1	MET	cell-free assay, competition with immobilised ligand	0.1 µM	remaining binding	99%
CNC(=O)c1cc2c(Oc3ccc(NC(=O)C4(C(=O)Nc5ccc(F)cc5)CC4)cc3)ccnc2cc1OC	Hepatocyte growth factor receptor (MET, Homo sapiens, UniProt P08581, D1228N)	enzyme activity, inhibitor, radiometric	1 µM	inhibition	100%
CC1=C(C#N)[C@@H](c2ccc3[nH]nc(C)c3c2)C(C#N)=C(c2ccc(Cl)cc2)N1	MET Y1235D	cell-free assay, competition with immobilised ligand	1 µM	remaining binding	52.6%
CN(c1nccc(-c2cnn3ncccc23)n1)C1CC1	MET Y1235D	binding	1 µM	remaining binding	100%

Compound	target	assay	conditions	quantity	result
Cc1nccc(COC(=O)N2C[C@@H]3[C@@H](CNC(=O)c4ccc5[nH]nnc5c4)[C@@H]3C2)n1	MET Y1235D	cell-free assay, competition with immobilised ligand	1 µM	remaining binding	92%
COc1cc(Nc2c(C#N)cnc3cc(OCCCN4CCN(C)CC4)c(OC)cc23)c(Cl)cc1Cl	MET	cell-free assay	0.5 µM	remaining signal	84.5%
Cc1ccc(C(=O)NCc2ccsc2)cc1C#Cc1cn(C(C)C)c2ncnc(N)c12	MET	enzyme activity, inhibitor	1 µM	activity vs control	86%
CN(C)c1ncc(F)c(-c2cnn3ncccc23)n1	MET Y1235D	binding	1 µM	remaining binding	100%
O=C1NC(=O)c2cc(Nc3ccc(F)cc3)c(Nc3ccc(F)cc3)cc21	MET	cell-free assay	0.5 µM	remaining signal	96.7%
Cc1cc(NC(=O)c2cccc3cc(-c4cccc5[nH]nc(N)c45)ccc23)ccc1F	Hepatocyte growth factor receptor (MET, Homo sapiens, UniProt P08581, Y1230H)	enzyme activity, inhibitor	0.1 µM	activity vs control	106%
CCCOc1ccc([C@@H]2[C@@H](C(=O)O)[C@H](c3ccc4c(c3)OCO4)CN2CC(=O)Nc2c(CC)cccc2CC)cc1	MET M1250T	cell-free assay, competition with immobilised ligand	1 µM	remaining binding	81%
O=C(Nc1cnn(-c2csc(C(=O)NC3COC3)c2)c1)Nc1c(F)cccc1Cl	MET	enzyme activity, inhibitor	5 µM	remaining activity	86.1%
CC/C(=N\NC(=O)NCc1cccc(O)c1)c1ccc(O)c(C)c1O	Hepatocyte growth factor receptor (MET, Homo sapiens, UniProt P08581, D1228H)	enzyme activity, inhibitor	0.1 µM	inhibition	-2.8%
O=C(O)[C@H]1[C@H](Cn2nnc3ccccc3c2=O)CC[C@@H]1C(=O)c1ccc(OCCC2CCOCC2)cc1	MET Y1235D	cell-free assay, competition with immobilised ligand	1 µM	remaining binding	100%
N[C@@H]1CCN(c2nccc(-c3cnn4ncccc34)n2)C1	MET Y1235D	binding	1 µM	remaining binding	100%
O=C(Nc1ccc(Cl)cc1)c1ccccc1NCc1ccncc1	MET	cell-free assay	0.5 µM	remaining signal	92.2%
CC(C)(O)[C@H]1CC[C@H](Nc2ccc3ncc(-c4cccc(C(F)(F)F)c4)n3n2)CC1	MET	enzyme activity, inhibitor	1 µM	remaining activity	99.8%
Cc1cnc(NC2CCOCC2)nc1-n1cnc(C(=O)NC(CN)c2cc(F)cc(Cl)c2)c1 (centres unmarked)	MET	enzyme activity, inhibitor, radiometric	1 µM	remaining activity	101%
CN(C)C1CCN(CC#Cc2nn(C3CCCC3)c3nc(NCc4ccccc4)ncc23)C1 (centres unmarked)	MET	enzyme activity, inhibitor, FRET	1 µM	inhibition	28%
CN(CCCC(F)(F)F)c1nccc(-c2cnn3ncccc23)n1	MET M1250T	binding	1 µM	remaining binding	100%
